From ChEMBL document CHEMBL3525903 (Drug Metab Dispos, 2013)
pIC50: −log10 of the molar value.

Assays:
P-glycoprotein [1] = experiment: Permeability assessed as human P-glycoprotein-mediated transport of apical to basolateral side in pig LLC-PK1 cells by measuring nontransporter-related passive membrane permeability by Transwell experiment/liquid scintillation counting; type: ADME, cell-based; details: read-out: permeability
P-glycoprotein [2] = experiment: Permeability assessed as human P-glycoprotein-mediated transport across apical to basolateral side expressed in pig LLC-PK1 cells at 500 uM by liquid scintillation counting; type: ADME, cell-based
[3] = Permeability assessed as human P-glycoprotein-mediated transport across basolateral to apical side expressed in pig LLC-PK1 cells by measuring membrane permeability time by Transwell experiment/liquid scintillation counting; type: ADME, cell-based
[4] = Permeability assessed as human P-glycoprotein-mediated transport across apical to basolateral side expressed in pig LLC-PK1 cells by measuring membrane permeability time by Transwell experiment/liquid scintillation counting; type: ADME, cell-based
P-glycoprotein [5] = experiment: Permeability assessed as human P-glycoprotein-mediated transport across basolateral to apical side expressed in pig LLC-PK1 cells at 2 uM by liquid scintillation counting; type: ADME, cell-based
P-glycoprotein [6] = experiment: Permeability assessed as human P-glycoprotein-mediated active membrane transport by measuring basolateral to apical side expressed in pig LLC-PK1 cells by Transwell experiment/liquid scintillation counting; type: ADME, cell-based; details: read-out: permeability
[7] = target: T1, Solute carrier family 22 member 11 (Homo sapiens, UniProt Q9NSA0); experiment: Inhibition of OAT4 (unknown origin) expressed in HEK293 cells assessed as reduction of [3H]E-sul substrate uptake at 100 uM by liquid scintillation counting; type: ADME, cell-based; details: hek293, 100 µM
T1 sequence (Q9NSA0 whole entry): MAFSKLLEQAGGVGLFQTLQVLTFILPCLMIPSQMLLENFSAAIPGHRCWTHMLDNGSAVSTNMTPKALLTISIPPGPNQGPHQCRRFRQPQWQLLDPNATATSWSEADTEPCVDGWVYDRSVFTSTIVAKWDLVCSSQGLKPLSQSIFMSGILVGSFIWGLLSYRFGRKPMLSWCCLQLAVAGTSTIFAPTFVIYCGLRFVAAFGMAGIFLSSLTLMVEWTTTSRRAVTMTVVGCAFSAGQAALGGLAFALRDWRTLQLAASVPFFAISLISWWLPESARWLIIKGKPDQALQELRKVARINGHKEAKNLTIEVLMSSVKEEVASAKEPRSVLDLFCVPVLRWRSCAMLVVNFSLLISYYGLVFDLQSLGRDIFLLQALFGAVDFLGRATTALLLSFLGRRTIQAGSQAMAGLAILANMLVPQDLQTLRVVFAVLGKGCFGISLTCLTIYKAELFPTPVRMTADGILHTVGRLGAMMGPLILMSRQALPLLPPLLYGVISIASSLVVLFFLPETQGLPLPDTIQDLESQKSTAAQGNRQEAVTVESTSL
Method in brief: (§1)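 HEK293 cells transiently transfected with OAT, OATP or OCT plasmid (FuGENE6; 24 h, then 24 h more with sodium butyrate), or stable OCTN1/OCTN2 lines; vector-transfected cells as control. Washed, preincubated 15–60 min at 37 °C in modified Krebs-Henseleit/25 mM HEPES buffer. Uptake of radiolabelled substrate, 100 µM inhibitor. Cells lysed in NaOH and counted by scintillation; counts normalised to medium radioactivity and Lowry protein; vector uptake subtracted.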

[8] = target: T2, Organic anion transporter 3 (Homo sapiens, UniProt Q8TCC7); experiment: Inhibition of OAT3 (unknown origin) expressed in HEK293 cells assessed as reduction of [3H]E-sul substrate uptake at 100 uM by liquid scintillation counting; type: ADME, cell-based; details: hek293, 100 µM; method in brief: as §1
T2 sequence (Q8TCC7 whole entry): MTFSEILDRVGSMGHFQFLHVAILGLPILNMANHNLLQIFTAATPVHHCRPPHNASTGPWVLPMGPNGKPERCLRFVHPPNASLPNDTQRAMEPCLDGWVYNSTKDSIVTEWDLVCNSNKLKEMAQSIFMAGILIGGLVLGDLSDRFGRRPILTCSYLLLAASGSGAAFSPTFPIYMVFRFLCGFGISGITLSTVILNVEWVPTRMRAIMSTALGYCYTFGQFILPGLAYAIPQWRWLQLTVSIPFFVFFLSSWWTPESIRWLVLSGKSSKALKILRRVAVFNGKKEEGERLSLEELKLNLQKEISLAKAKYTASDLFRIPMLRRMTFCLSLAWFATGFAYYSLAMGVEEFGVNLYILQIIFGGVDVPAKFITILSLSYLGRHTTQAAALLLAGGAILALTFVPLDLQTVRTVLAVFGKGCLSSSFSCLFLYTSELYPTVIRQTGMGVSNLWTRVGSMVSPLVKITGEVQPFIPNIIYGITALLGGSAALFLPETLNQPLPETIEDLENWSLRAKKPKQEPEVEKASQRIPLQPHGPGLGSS

P-glycoprotein [9] = experiment: Permeability assessed as human P-glycoprotein-mediated active membrane transport by measuring apical to basolateral side expressed in pig LLC-PK1 cells by Transwell experiment/liquid scintillation counting; type: ADME, cell-based; details: read-out: permeability
[10] = Drug uptake in human intestine at 5 mg, po; type: ADME, tissue-based; details: in vivo
[11] = target: T3, Solute carrier organic anion transporter family member 1B1 (Homo sapiens, UniProt Q9Y6L6); experiment: Inhibition of OATP1B1 (unknown origin) expressed in HEK293 cells assessed as reduction of [3H]E217betaG substrate uptake at 100 uM by liquid scintillation counting; type: ADME, cell-based; details: hek293, 100 µM; method in brief: as §1
T3 sequence (Q9Y6L6 whole entry): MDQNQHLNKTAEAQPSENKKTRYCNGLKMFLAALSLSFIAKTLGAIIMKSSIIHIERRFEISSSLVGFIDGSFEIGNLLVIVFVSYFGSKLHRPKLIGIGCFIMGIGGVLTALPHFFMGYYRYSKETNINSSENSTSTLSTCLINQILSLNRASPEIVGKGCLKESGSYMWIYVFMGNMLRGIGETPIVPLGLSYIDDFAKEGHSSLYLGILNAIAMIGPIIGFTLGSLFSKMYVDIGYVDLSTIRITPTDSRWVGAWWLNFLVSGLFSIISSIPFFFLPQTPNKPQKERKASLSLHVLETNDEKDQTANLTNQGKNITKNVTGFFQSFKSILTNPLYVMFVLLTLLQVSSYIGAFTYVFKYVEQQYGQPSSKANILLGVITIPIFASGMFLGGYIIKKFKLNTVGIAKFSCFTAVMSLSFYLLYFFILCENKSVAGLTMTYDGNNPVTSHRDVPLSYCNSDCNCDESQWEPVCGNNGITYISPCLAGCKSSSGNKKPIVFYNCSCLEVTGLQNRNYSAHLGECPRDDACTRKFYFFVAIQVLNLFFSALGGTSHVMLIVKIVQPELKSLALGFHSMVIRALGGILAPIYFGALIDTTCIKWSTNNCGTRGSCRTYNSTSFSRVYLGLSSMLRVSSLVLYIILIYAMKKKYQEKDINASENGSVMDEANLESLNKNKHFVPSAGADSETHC

[12] = target: T3, Solute carrier organic anion transporter family member 1B1; experiment: Inhibition of OATP1B1 (unknown origin) expressed in HEK293 cells assessed as reduction of [3H]E217betaG substrate uptake by liquid scintillation counting; type: ADME, cell-based

## CC#CCn1c(N2CCC[C@@H](N)C2)nc2c1c(=O)n(Cc1nc(C)c3ccccc3n1)c(=O)n2C [LINAGLIPTIN]
P-glycoprotein [1]
  Papp A→B: 27.3 ×10⁻⁶ cm/s
P-glycoprotein [2]
  Papp A→B at 500 µM: 26.7 ×10⁻⁶ cm/s
[3]
  Time: 2.71 h
[4]
  Time: 4.4 h
P-glycoprotein [5]
  Papp B→A at 2 µM: 39.4 ×10⁻⁶ cm/s
P-glycoprotein [6]
  Papp B→A: 27.4 ×10⁻⁶ cm/s
[7]
  inhibition (INH): 0%
[8]
  inhibition (INH): 0%
P-glycoprotein [9]
  Papp A→B: 25.1 ×10⁻⁶ cm/s
[10]
  Drug uptake: 42.3 µM
[11]
  inhibition (INH): 35.5%
[12]
  pIC50: < 4.00
